In the library only some 4.1% were active in any assay of this set; here they are far more common.
TAG inh: triacylglycerol accumulation inhibition; H9c2 cells, Nile Red lipid (TAG) fluorescence; cells loaded with 200 µM oleic acid; inhibition, % at 12.5 µM; hit rate 0.66% among 230,000; AID 651582;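 active = pattern-corrected inhibition of lipid staining of at least 50% with the nuclear-stain viability signal not falling by more than 50%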;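 note: 0% = DMSO wells and 100% = triacsin C control wells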
Efflux pump mplx: inhibitors of Candida antifungal efflux pumps expressed in yeast | S. cerevisiae Candida pump triplex, Nile Red efflux | inhibition, % at 10 µM | hit rate 0.44% among 330,000 | AID 485275;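 active = plate passing quality check with inhibition over a set limit, or well fluorescence over plate mean plus 4 SD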;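 note: Nile Red retained in pooled yeast measured as flow cytometry median fluorescence; 0% = buffer negative control and 100% = Enniatin B positive control; higher means more Nile Red kept so more efflux inhibition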
AHR act: human AHR activation; P35869; activation, % at 5 µM; AHR-responsive luciferase reporter cells, luminescence; hit rate 2.5% among 320,000; AID 2796; in the data active = activation above about 47%;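 note: 0% = vehicle wells and 100% = reference agonist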
Target sequence (P35869 whole entry, looked up): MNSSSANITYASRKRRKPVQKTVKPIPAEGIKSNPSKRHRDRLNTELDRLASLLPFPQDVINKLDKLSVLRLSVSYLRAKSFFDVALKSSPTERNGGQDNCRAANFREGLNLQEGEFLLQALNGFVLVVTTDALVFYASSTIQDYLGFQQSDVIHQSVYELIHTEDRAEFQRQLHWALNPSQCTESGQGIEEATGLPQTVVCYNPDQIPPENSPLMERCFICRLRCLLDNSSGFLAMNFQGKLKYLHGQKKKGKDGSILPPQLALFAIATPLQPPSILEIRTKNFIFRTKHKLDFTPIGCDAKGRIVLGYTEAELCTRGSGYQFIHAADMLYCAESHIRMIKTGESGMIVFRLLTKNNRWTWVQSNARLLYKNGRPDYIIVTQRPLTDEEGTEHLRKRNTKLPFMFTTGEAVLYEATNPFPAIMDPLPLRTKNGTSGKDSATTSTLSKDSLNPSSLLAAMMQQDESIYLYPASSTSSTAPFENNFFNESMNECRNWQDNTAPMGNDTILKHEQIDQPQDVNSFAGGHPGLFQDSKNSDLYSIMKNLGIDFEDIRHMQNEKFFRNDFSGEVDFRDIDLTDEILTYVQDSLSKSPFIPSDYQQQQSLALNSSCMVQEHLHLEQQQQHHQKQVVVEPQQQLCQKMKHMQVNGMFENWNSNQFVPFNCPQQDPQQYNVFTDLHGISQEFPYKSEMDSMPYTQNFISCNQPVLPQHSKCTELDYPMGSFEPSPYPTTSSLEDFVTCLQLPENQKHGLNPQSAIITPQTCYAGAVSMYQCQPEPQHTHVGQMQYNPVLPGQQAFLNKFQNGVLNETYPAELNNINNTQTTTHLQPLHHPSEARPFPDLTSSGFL
SMARCA2 act: SMARCA2 function activation, primary screen; hit rate 1% among 370,000; activation, % at 9.1 µM; AID 652017; MG213 cells, MMTV-luciferase reporter, dexamethasone, overnight; in the data active = activation above about 7.8%;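 note: 0% = vehicle wells and 100% = reference activator wells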
Tb MetRS inh: Trypanosoma brucei MetRS inhibition. purified T. brucei MetRS, ATP depletion, Kinase-Glo luminescence. inhibition, % at 11.9 µM. hit rate 0.4% among 360,000. AID 624268;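 active = inhibition above a per-plate cutoff of the control wells' mean inhibition plus 3 SD, cut at about 5.5% in these data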;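 note: 0% = DMSO wells median and 100% = median of wells with control inhibitor compound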
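Material: parasite MetRS enzyme / Replication: singlicate, one well per compound / Signal: luminescence of leftover ATP / Schedule: 2 h aminoacylation at 25 °C after 15 min preincubation / Medium: HEPES-MgCl2-KCl buffer plus DTT, spermine, BSA, pyrophosphatase / Doses: 11.9 µM single point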
Yeast cmpd fluor: counter-screen for efflux pump inhibitors: compound fluorescence. S. cerevisiae AD/pABC3, flow cytometry. shares compounds with Efflux pump mplx. hit rate 4% among 1,700. fluorescence ratio to DMSO, % at 10 µM;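 active = fluorescence ratio to DMSO above its plate's cutoff, the plate mean ratio plus 5 SD, cut at about 210% in these data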;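 note: unstained yeast with no Nile Red so the signal is compound autofluorescence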
Mdr1 pump inh: Candida Mdr1 efflux pump inhibition; shares compounds with Efflux pump mplx; S. cerevisiae AD/CaMDR1, Nile Red efflux, flow cytometry; inhibition, % at 10 µM; hit rate 1% among 1,700; in the data active = inhibition above about 26%;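 note: 0% = DMSO vehicle and 100% = reference inhibitor; higher means more Nile Red retained so more efflux inhibition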
CaCdr2 efflux inh: Candida Cdr2 efflux pump inhibition | shares compounds with Efflux pump mplx | hit rate 4% among 1,700 | Nile Red retention ratio vs DMSO, % at 10 µM | AID 588520 | S. cerevisiae AD/CaCDR2, Nile Red retention, flow cytometry; in the data active = Nile Red retention ratio vs DMSO above about 190%;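 note: higher ratio means more blocking of Cdr2 efflux of the dye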
CaCdr1 efflux inh: Candida Cdr1 efflux pump inhibition; shares compounds with Efflux pump mplx; hit rate 1% among 1,700; inhibition, % at 10 µM; S. cerevisiae AD/CaCDR1, Nile Red efflux, flow cytometry; AID 588522;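 active = inhibition above the screen-wide mean plus twice its standard deviation, cut at about 32% in these data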
* = called active by the depositor; . = no result shown.

SMILES	TAG inh	Efflux pump mplx	AHR act	SMARCA2 act	Tb MetRS inh	Yeast cmpd fluor	Mdr1 pump inh	CaCdr2 efflux inh	CaCdr1 efflux inh
CC(C)Sc1cc(N2CCOCC2)nc(-c2ccccc2)n1	.	-0.3	-1.7	-1.7	0.6	106.2	-0.1	108.0	-0.1
S=C(Nc1ccc(Cl)cc1Cl)N1CCCCC1	.	16.4*	5.7	0.0	0.3	98.2	0.1	112.2	-0.1
CC(C)(C)C(=O)c1sc2nc(-c3cccs3)cc(C(F)(F)F)c2c1N	.	0.3	10.9	-2.7	-0.8	.	.	.	.
Cc1ccc(C(=O)N2CCC3(CC2)Oc2ccc(Cl)cc2C(=O)C32CC(c3ccccc3)=NO2)s1 (stereo unspecified)	5.7	-0.1	0.0	-0.4	-0.4	93.7	-0.3	90.9	0.1
Cc1cc(NCCCn2ccnc2)n2nc(-c3ccc(F)cc3)cc2n1	.	-0.2	46.8	4.7	-0.7	.	.	.	.
CCn1c(Cc2ccccc2)nnc1SCC(=O)Nc1ccc2c(c1)OCO2	-6.5	0.0	12.3	0.8	-0.4	.	.	.	.
COC(=O)c1c(NC(NC(=O)C(C)C)C(Cl)(Cl)Cl)sc2c1CCC2 (stereo unspecified)	.	-0.3	-0.4	-0.7	-0.3	.	.	.	.
S=C(NCCCN1CCOCC1)N1CCN(c2nc(-c3ccccc3)cs2)CC1	-14.9	1.3*	1.4	-1.0	-1.2	88.7	0.1	97.5	-0.3
COc1ccc2c(c1)OC[C@H]1[C@H]2N2C(=O)c3ccc(C)cc3NC(=O)[C@@]2(C)[C@H]1c1ccccc1	-13.6	34.4*	5.0	1.2	-0.5	103.6	0.5	106.0	0.1
COC(=O)[C@@H](Cc1ccccc1)N(Cc1ccccc1)S(=O)(=O)N(Cc1ccccc1)[C@H](Cc1ccccc1)C(=O)OC	11.7	0.9	0.3	-0.9	-0.1	.	.	.	.
O=S1(=O)c2ccc(Br)cc2OC2CCCC[C@@H]2N1Cc1ccccc1 (stereo partly specified)	.	.	.	-2.3	.	.	.	.	.
O=C(Nc1ccc(Cl)cc1)Nc1cccnc1	.	0.3	9.7	3.4	0.9	.	.	.	.
Cc1oc(-c2ccc(Cl)cc2)nc1CS(=O)CC(=O)NCc1ccc2c(c1)OCO2 (stereo unspecified)	7.8	0.0	5.8	-2.5	0.7	.	.	.	.
CCOc1ccc(C2Nc3ccc4ccccc4c3-c3c2c(=O)oc2ccccc32)cc1 (stereo unspecified)	.	0.6*	5.8	-0.9	-1.4	118.2	0.5	107.2	1.1
CCCCCCCCN1C(=O)[C@@H](CC(=O)NCCCN2CCCC2=O)C[C@@]2(C(=O)OC)C1=C[C@H](COCc1ccccc1)O[C@@H]2C	.	.	.	-1.4	.	.	.	.	.
COc1ccc(C(=O)Nc2ccc3ccccc3c2)cc1	-18.2	-0.2	-8.2	4.2	-1.8	.	.	.	.
CCOc1ccc(-c2c(C(=O)N/N=C/c3ccccc3)nnn2-c2nonc2N)cc1	-8.4	0.2	-2.1	-2.5	0.4	94.0	-0.1	103.8	0.0
CCOC(=O)N(C)C[C@H]1OCc2cn(nn2)CCCC(=O)N([C@@H](C)CO)C[C@@H]1C	.	.	.	-2.4	.	.	.	.	.
O=C(Oc1ccc2c(=O)c(Oc3ccc4ccccc4c3)coc2c1)c1cncc(Br)c1	-6.2	1.2*	1.1	-1.4	0.0	103.0	0.2	112.2	0.4
CCc1cc2c(nc1CC)CCCN2S(=O)(=O)c1ccccc1C	.	.	.	1.4	.	.	.	.	.
Cc1ccc(C(=O)N2CCC3(CC2)Oc2ccc(Cl)cc2C(=O)C32CC(c3ccc(Cl)cc3)=NO2)s1 (stereo unspecified)	21.3	0.1	6.3	0.1	0.0	97.8	-0.2	112.4	-0.1
CCN(CC)C(=O)Cn1c(C)c(/C=C/c2cc[n+](C)cc2)c2ccccc21	-8.6	0.4	-2.0	-2.6	-1.8	365.4*	0.5	120.5	0.2
O=C(NCCN1CCC(Cc2ccccc2)CC1)C1CCCN(S(=O)(=O)c2cccs2)C1 (stereo unspecified)	.	.	.	-3.9	.	.	.	.	.
Cc1cc(OCc2cc(C(=O)N(C)Cc3ccccn3)no2)cc(C)c1Cl	-25.1	0.6	13.1	7.7	-0.2	89.9	-0.2	100.1	0.1
Cc1cccc(NC(=O)CSc2nc(C)c(Cc3ccccc3)c(=O)[nH]2)c1C	.	2.1*	-1.0	.	.	97.6	-0.4	100.7	0.2
COc1cc(/C=C(/C#N)c2ccccc2)ccc1Oc1ccc([N+](=O)[O-])cn1	-102.6	0.0	-1.7	-2.9	-1.4	.	.	.	.
CCCCOC(=O)c1ccc(NC(C)=O)cc1	11.5	0.6*	3.2	2.6	-0.7	103.4	-0.1	105.7	-0.1
COC(=O)[C@]12C[C@H](CC(=O)NCCc3ccccc3OC)C(=O)N(Cc3ccc(Cl)cc3Cl)C1=C[C@H](C1CCCC1)O[C@@H]2C	.	.	.	-2.0	.	.	.	.	.
